Measured values as given in ChEMBL document CHEMBL4017487, “Design and Synthesis of γ- and δ-Lactam M1 Positive Allosteric Modulators (PAMs): Convulsion and Cholinergic Toxicity of an M1-Selective PAM with Weak Agonist Activity” (J Med Chem, 2017).

What was measured:
MDR1 = test: Efflux ratio of permeability from basolateral to apical side over apical to basolateral side in MDCK1 cells expressing MDR1; assay type: ADME, cell-based, Canis lupus familiaris; details: dog, MDCK-MDR1
Procedure, shortened: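 MDCKI-MDR1 cells (MDCK epithelial line transfected with MDR1/P-gp; from the NIH). Permeability measured as a rate in 10−6 cm/s in both directions; value is the BA/AB ratio.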

[1] = Ratio of unbound AUC in iv or po dosed mouse brain to plasma; assay type: ADME, organism-based
[2] = Ratio of unbound AUC in rat brain to plasma at 2 mg/kg, po or 0.5 mg/kg, iv administered as single bolus dose; assay type: ADME, organism-based
[3] = Clearance in rat at 0.5 mg/kg, iv administered as single bolus dose; assay type: ADME, organism-based; details: in vivo
Procedure, shortened: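 Rat, single IV bolus of 0.5 mg/kg as a solution in 20% HPBCD; observed plasma clearance.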

[4] = Oral bioavailability in rat at 2 mg/kg administered as single dose; assay type: ADME, organism-based; details: in vivo
[5] = Oral bioavailability in dog at 0.5 mg/kg administered as single dose; assay type: ADME, organism-based, Canis lupus familiaris; details: in vivo
[6] = molecular target: T1, Muscarinic acetylcholine receptor M2 (Homo sapiens, UniProt P08172); test: Agonist activity at human muscarinic acetylcholine receptor M2 expressed in CHO cells assessed as increase in cAMP accumulation after 2 hrs by cAMP-Glo assay; assay type: cell-based
T1 sequence (P08172 whole entry): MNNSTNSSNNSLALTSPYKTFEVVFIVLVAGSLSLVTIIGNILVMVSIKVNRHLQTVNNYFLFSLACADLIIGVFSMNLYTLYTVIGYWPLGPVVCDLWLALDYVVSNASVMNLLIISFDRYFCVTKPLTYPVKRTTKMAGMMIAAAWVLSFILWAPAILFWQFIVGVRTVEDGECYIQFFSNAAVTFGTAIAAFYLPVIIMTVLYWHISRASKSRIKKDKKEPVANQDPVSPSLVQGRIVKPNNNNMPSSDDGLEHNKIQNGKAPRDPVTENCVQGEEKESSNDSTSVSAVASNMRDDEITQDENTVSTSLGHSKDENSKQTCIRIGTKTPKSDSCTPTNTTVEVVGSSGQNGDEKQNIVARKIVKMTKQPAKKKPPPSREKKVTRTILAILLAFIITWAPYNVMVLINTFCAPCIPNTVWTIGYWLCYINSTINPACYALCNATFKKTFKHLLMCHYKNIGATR
Procedure, shortened: (§1)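 Recombinant functional human M2–M5 assays, each run in agonist and PAM modes at concentrations up to 10 μM.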

[7] = molecular target: Muscarinic acetylcholine receptor M3 (Homo sapiens, UniProt P20309); test: Agonist activity at human muscarinic acetylcholine receptor M3 expressed in CHO cells assessed as increase in calcium mobilization incubated for 10 mins by Fluo-8-AM dye based FLIPR assay; assay type: cell-based; procedure, shortened: as §1
[8] = molecular target: Dual 3',5'-cyclic-AMP and -GMP phosphodiesterase 11A (Homo sapiens, UniProt Q9HCR9); test: Inhibition of PDE11A4 (unknown origin)
[9] = Selectivity ratio of EC50 for human muscarinic acetylcholine receptor M4 expressed in CHO cells to EC50 for human muscarinic acetylcholine receptor M1 expressed in CHO cells; assay type: ADME, cell-based
[10] = (§2) Agonist activity at muscarinic acetylcholine receptor M1 in Hartley guinea pig ileum longitudinal muscle myenteric plexus assessed as tissue contraction after 10 mins; details: Cavia porcellus
Cavia porcellus = species on record: Cavia porcellus; test: as §2
Mus musculus = test: In vivo agonist activity at muscarinic acetylcholine receptor M1 in C57BL/6 mouse assessed as increase in IP1 accumulation in striatum at 1 to 10 mg/kg, sc measured after 2 hrs; assay type: organism-based
Procedure, shortened: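 C57BL/6 mice dosed with compound or vehicle, then ex vivo striatal IP1 and free brain concentration (Cb,u) measured. Data points are individual mice.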

Plasma = test: Unbound plasma concentration in amphetamine-induced hyperlocomotion C57BL/6 mouse at 1 mg/kg, sc measured after 1 hr by LC-MS/MS analysis; assay type: ADME, organism-based; details: in vivo
Procedure, shortened: (§3)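 Satellite group of C57BL/6 mice from the amphetamine-stimulated locomotor study, N = 2/dose at 0.32, 1 and 3.2 mg/kg. Dosed sc as a solution in 10/90 Cremophor/water. Unbound plasma and brain concentrations measured at T = 1 h.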

Brain [11] = test: Unbound brain concentration in amphetamine-induced hyperlocomotion C57BL/6 mouse at 1 mg/kg, sc measured after 1 hr by LC-MS/MS analysis; assay type: ADME, organism-based; details: in vivo; procedure, shortened: as §3
Brain [12] = test: Unbound brain concentration in amphetamine-induced hyperlocomotion C57BL/6 mouse at 3.2 mg/kg, sc measured after 1 hr by LC-MS/MS analysis; assay type: ADME, organism-based; details: in vivo; procedure, shortened: as §3
Rattus norvegicus [13] = test: Unbound Cmax in rat plasma at 5 mg/kg, po administered as single dose; assay type: ADME, organism-based; details: in vivo
Procedure, shortened: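 Rats (3/sex/dose) dosed orally once, 1 or 5 mg/kg as a 0.5% methylcellulose suspension.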

Rattus norvegicus [14] = test: Unbound Cmax in rat plasma at 15 mg/kg, po administered as single dose; assay type: ADME, organism-based; details: in vivo
Rattus norvegicus [15] = test: Unbound AUC (0 to 24 hrs) in rat plasma at 15 mg/kg, po administered as single dose; assay type: ADME, organism-based; details: in vivo
Rattus norvegicus [16] = test: Toxicity in rat assessed as convulsions at 45 mg/kg, po administered as single dose after 1 to 6 hrs; assay type: organism-based; details: in vivo
Canis familiaris [17] = test: Unbound Cmax in dog plasma at 15 mg/kg, po administered as single dose using spray dried dispersion formulation; assay type: ADME, organism-based, Canis lupus familiaris; details: in vivo
Canis familiaris [18] = test: Unbound AUC (0 to 24 hrs) in dog plasma at 5 mg/kg, po administered as single dose using spray dried dispersion formulation; assay type: ADME, organism-based, Canis lupus familiaris; details: in vivo
Canis familiaris [19] = test: Cholinergic toxicity in dog assessed as soft stool at 5 mg/kg, po administered as single dose using spray dried dispersion formulation after 1.5 hrs; assay type: organism-based, Canis lupus familiaris; details: in vivo
Procedure, shortened: (§4)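 Dog single oral dose escalation: 1/sex at 5 mg/kg for each formulation; 1 female at 15 mg/kg. Spray-dried dispersion: 23% drug loading with 0.5% methylcellulose and 100 mM citrate buffer. Clinical signs timed in approximate hours postdose; unbound plasma Cmax.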

Canis familiaris [20] = test: Cholinergic toxicity in dog assessed as watery stool at 5 mg/kg, po administered as single dose using shydroxypropyl cellulose/docusate sodium formulation after 0.5 to 1.3 hrs; assay type: organism-based, Canis lupus familiaris; details: in vivo
Procedure, shortened: (§5)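 Single-dose oral dose-escalation study, 1 dog/sex/dose. The 5 mg/kg dose was given as a nanosuspension in hydroxypropyl cellulose SL with 0.05% docusate sodium in purified water. Cholinergic clinical signs were recorded at approximate hours postdose, alongside unbound plasma Cmax.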

Canis familiaris [21] = test: Cholinergic toxicity in dog assessed as emesis at 5 mg/kg, po administered as single dose using shydroxypropyl cellulose/docusate sodium formulation after 0.5 to 1.3 hrs; assay type: organism-based, Canis lupus familiaris; details: in vivo; procedure, shortened: as §5
Canis familiaris [22] = test: Toxicity in dog assessed as convulsion at 15 mg/kg, po administered as single dose using spray dried dispersion formulation after 1.2 hrs; assay type: organism-based, Canis lupus familiaris; details: in vivo; procedure, shortened: as §4
Canis familiaris [23] = test: Cholinergic toxicity in dog assessed as increased activity at 15 mg/kg, po administered as single dose using spray dried dispersion formulation after 1 hr; assay type: organism-based, Canis lupus familiaris; details: in vivo; procedure, shortened: as §4
Canis familiaris [24] = test: Toxicity in dog assessed as unbound Cmax in plasma required to show convulsions at 15 mg/kg, po administered as single dose using spray dried dispersion formulation; assay type: organism-based, Canis lupus familiaris; details: in vivo
Brain [25] = test: Unbound brain concentration in scopolamine-induced memory impairment Wistar rat model at 0.32 mg/kg, sc measured at 1.25 hrs post dose by LC-MS/MS analysis; details: in vivo

Dual 3',5'-cyclic-AMP and -GMP phosphodiesterase 11A, sequence (Q9HCR9 whole entry): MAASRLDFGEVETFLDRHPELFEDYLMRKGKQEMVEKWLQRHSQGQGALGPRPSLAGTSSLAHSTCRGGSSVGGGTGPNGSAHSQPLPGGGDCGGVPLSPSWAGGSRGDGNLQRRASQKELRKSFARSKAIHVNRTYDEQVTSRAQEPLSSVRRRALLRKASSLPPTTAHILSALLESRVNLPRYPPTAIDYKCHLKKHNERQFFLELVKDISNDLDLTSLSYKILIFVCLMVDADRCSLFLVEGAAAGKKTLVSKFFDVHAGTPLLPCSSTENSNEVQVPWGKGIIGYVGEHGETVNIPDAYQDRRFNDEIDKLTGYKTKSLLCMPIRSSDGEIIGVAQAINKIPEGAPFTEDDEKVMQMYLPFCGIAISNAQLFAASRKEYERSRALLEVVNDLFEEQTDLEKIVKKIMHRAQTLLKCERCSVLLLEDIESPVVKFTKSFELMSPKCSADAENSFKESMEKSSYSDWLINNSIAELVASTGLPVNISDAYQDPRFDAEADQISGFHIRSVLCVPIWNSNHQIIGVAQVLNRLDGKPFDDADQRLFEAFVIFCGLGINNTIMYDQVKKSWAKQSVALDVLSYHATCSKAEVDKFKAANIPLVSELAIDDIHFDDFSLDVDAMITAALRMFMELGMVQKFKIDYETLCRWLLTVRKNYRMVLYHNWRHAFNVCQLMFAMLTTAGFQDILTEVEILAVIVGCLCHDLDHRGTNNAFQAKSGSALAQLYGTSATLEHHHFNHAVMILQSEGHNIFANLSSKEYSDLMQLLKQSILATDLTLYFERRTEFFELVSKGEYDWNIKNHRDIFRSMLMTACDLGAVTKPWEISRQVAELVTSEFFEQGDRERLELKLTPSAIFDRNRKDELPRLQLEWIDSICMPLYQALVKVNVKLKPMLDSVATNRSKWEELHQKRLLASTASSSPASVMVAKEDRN
Muscarinic acetylcholine receptor M3, sequence (P20309 whole entry): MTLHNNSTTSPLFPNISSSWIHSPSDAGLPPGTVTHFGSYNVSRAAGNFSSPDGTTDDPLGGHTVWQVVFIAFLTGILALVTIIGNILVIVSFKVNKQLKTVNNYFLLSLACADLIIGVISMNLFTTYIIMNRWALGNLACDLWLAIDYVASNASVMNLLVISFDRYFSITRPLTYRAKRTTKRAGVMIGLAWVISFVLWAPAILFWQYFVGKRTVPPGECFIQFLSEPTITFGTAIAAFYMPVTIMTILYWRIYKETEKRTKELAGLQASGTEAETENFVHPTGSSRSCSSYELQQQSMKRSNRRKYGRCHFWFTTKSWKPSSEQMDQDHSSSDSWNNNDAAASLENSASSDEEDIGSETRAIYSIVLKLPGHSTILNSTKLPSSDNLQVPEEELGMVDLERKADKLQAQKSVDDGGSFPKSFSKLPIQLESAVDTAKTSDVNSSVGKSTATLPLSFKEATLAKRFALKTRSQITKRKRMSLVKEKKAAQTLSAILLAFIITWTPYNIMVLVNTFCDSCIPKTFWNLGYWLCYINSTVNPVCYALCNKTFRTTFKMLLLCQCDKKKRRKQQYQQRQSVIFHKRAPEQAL

Cc1cc2c(cc1Cc1ccc(-c3cocn3)cc1)C(=O)N([C@H]1CCOC[C@@H]1O)C2
efflux ratio (MDR1): 11 | Kp uu [1]: 0.3 | Kp uu [2]: 0.2 | clearance [3]: 2.4 mL/min/kg | bioavailability [4]: 91% | bioavailability [5]: 65% | EC50 [6]: > 10 µM | EC50 [7]: > 10 µM | IC50 [8]: 5.06 µM | Ratio EC50 [9]: > 200 | EC50 [10]: 0.092 µM | Activity (Cavia porcellus): Dose-dependent effect | Activity (Mus musculus): Active | Cp(f) (Plasma): 46 nM | Drug uptake(free) (Brain [11]): 14 nM | Drug uptake(free) (Brain [12]): 32 nM | fCmax (Rattus norvegicus [13]): 313 nM | fCmax (Rattus norvegicus [14]): 1507 nM | fAUC (Rattus norvegicus [15]): 20.609 µM·h | Activity (Rattus norvegicus [16]): Toxic | fCmax (Canis familiaris [17]): 1067 nM | fAUC (Canis familiaris [18]): 3.85 µM·h | Activity (Canis familiaris [19]): Toxic | Activity (Canis familiaris [20]): Toxic | Activity (Canis familiaris [21]): Toxic | Activity (Canis familiaris [22]): Toxic | Activity (Canis familiaris [23]): Toxic | fCmax (Canis familiaris [24]): 1070 nM | Drug uptake(free) (Brain [25]): 3.2 nM
